Results of several laboratories.
Compare with care: the assays were run in different laboratories.

The AUC(0-inf) of COc1cc2c(Nc3ccc(Cl)c(Cl)c3F)ncnc2cc1OC[C@@H]1C[C@@H]2CN(C)C[C@@H]2C1 is reported as 158000 ng·h/mL (FVB mouse; brain; oral; 70 mg/kg; single dose).
CCc1cc(OC)c2nccc(N3CCc4c(cc(Cn5ccnc5)cc4-c4cn(C)nc4C(F)(F)F)C3=O)c2c1 gave an AUC(0-inf) of 108000 ng·h/mL (male CD-1 mouse; plasma; oral; 50 mg/kg).
With O=S(=O)(c1ccc(-c2ccc3nccc(Nc4ccncn4)c3c2)cc1)N1CCOCC1 the AUC(0-inf) was 9520 ng·h/mL (female BALB/c mouse; plasma; intraperitoneal; 10 mg/kg).
With CN1C(=O)c2ccccc2[S@+]([O-])c2ccc(C(=O)NCCc3cccs3)cc21 the AUC(0-inf) was 7840 ng·h/mL (male C57BL/6 mouse; plasma; intraperitoneal; 30 mg/kg; single dose).
COc1nc(-c2cc(C)c(N[C@@H](C)c3ccc(F)cc3)nn2)ccc1-n1cnc(C)c1 gave an AUC(0-inf) of 4280 ng·h/mL (male CD-1 mouse; plasma; intravenous; 1 mg/kg; single dose).
With Cc1nc(-c2cnc(NC(C)C)n(C)c2=O)ccc1Oc1ccnc(-c2cnn(C)c2)c1 the AUC(0-inf) was 80400 ng·h/mL (female mouse; plasma; oral; 7.5 mg/kg; single dose).
The AUC(0-inf) of CCc1cc(C(=O)NC)c2nccc(N3CCc4c(cc(Cn5ccnc5)cc4-c4cn(C)nc4C(F)(F)F)C3=O)c2c1 is reported as 4180 ng·h/mL (male CD-1 mouse; plasma; intravenous; 3 mg/kg).
The AUC(0-inf) of c1ccc(-c2nc(N3CCC(c4ccccn4)C3)c3ccccc3n2)nc1 (stereo not shown) is reported as 10500 ng·h/mL (female BALB/c mouse; plasma; oral; 50 mg/kg).
The AUC(0-inf) of Cc1cc(Nc2ccc(S(F)(F)(F)(F)F)cc2)n2ncnc2n1 is reported as 942 µM·h (male Swiss mouse; plasma; oral; 100 mg/kg; single dose).
The AUC(0-inf) of CC=Cc1ccc(O)c(OC)c1 is reported as 10100 ng·h/mL (mouse; plasma; intranasal; 100 mg/kg).
With CCNc1nc2c(c(N3CC(=O)Nc4cc(OC)ccc43)n1)CCC2 the AUC(0-inf) was 620 ng·h/mL (female C57BL/6 mouse; plasma; intravenous; 4 mg/kg; single dose).
CC(C)(C)c1ccc(O)c(CN(Cc2cc(C(C)(C)C)ccc2O)C2CCC(NC(N)=O)CC2)c1 (stereo not shown) has an AUC(0-inf) of 16600 ng·h/mL (male C57BL/6 mouse; plasma; intraperitoneal; 25 mg/kg; single dose).
With COc1cc(C(=O)N2CCC(N3CCN(C)CC3)CC2)ccc1Nc1ncc2c(n1)N(C)c1ccccc1C(=O)N2C the AUC(0-inf) was 2970 ng·h/mL (mouse; plasma; intravenous; 1 mg/kg).
With COc1ccc2nccc(N3CCc4c(cc(Cn5ccnc5)cc4-c4cn(C)nc4C(F)(F)F)C3=O)c2c1 the AUC(0-inf) was 2100 ng·h/mL (male CD-1 mouse; plasma; oral; 10 mg/kg).
COc1ccc2nc(-c3ccccn3)c(N(C)c3ccc(F)cc3)n2c1 has an AUC(0-inf) of 969 ng·h/mL (male CD-1 mouse; plasma; oral; 50 mg/kg; fasted).
The AUC(0-inf) of Cc1ccc2cncc(N3CCc4c(cc(Cn5ccnc5)cc4-c4cn(C)nc4C(F)(F)F)C3=O)c2c1 is reported as 4460 ng·h/mL (male CD-1 mouse; plasma; oral; 10 mg/kg).
The AUC(0-inf) of CC[C@H](C)[C@@H]1NC(=O)[C@@](C)(NC(=O)[C@H](CCCNC(=N)N)NC(=O)[C@H](CC(C)C)NC(=O)[C@@H](NC(=O)[C@H](CCC(N)=O)NC(=O)[C@H](CC(C)C)NC(C)=O)[C@@H](C)O)CCCC=CCCC[C@@](C)(C(=O)N[C@@H](CC(C)C)C(=O)N[C@@H](Cc2ccc3ccccc3c2)C(N)=O)NC(=O)[C@H](CCCNC(=N)N)NC(=O)[C@H](CCC(N)=O)NC1=O is reported as 233000 ng·h/mL (male BALB/c mouse; plasma; intravenous; 10 mg/kg).
The AUC(0-inf) of Cc1ccc(NC(=O)c2ccc(CN3CCN(C)CC3)cc2)cc1Nc1nccc(-c2cncc(-c3oncc3C)c2)n1 is reported as 1200 ng·h/mL (male C57BL/6 mouse; brain; oral; 100 mg/kg/day).
COc1cc(OC)c2nccc(N3CCc4c(cc(Cn5ccnc5)cc4-c4cn(C)nc4C(F)(F)F)C3=O)c2c1 gave an AUC(0-inf) of 60600 ng·h/mL (male CD-1 mouse; plasma; oral; 50 mg/kg).
CNCCN(C)c1cc(C#N)cc(CCc2cc(C)cc(N)n2)c1 gave an AUC(0-inf) of 182 ng·h/mL (male BALB/c mouse; plasma; oral; 10 mg/kg).
CNC(=O)c1cc(OC)cc2c(N3CCc4c(cc(Cn5ccnc5)cc4-c4cn(C)nc4C(F)(F)F)C3=O)ccnc12 has an AUC(0-inf) of 3300 ng·h/mL (male CD-1 mouse; plasma; intravenous; 3 mg/kg).
The AUC(0-inf) of COc1nc(-c2cc(C)c(N[C@@H](C)c3cc(F)cc(F)c3)nn2)ccc1-n1cnc(C)c1 is reported as 13800 ng·h/mL (male CD-1 mouse; plasma; oral; 5 mg/kg; single dose).
